Test results: ChEMBL document CHEMBL1138590, “Discovery of novel dihydro-9,10-ethano-anthracene carboxamides as glucocorticoid receptor modulators” (Bioorg Med Chem Lett, 2009)

Key:
Progesterone receptor = biological target: T1, Progesterone receptor (Homo sapiens, UniProt P06401); experiment: Displacement of […] from progesterone receptor by fluorescence polarization assay
T1 sequence (P06401 whole entry): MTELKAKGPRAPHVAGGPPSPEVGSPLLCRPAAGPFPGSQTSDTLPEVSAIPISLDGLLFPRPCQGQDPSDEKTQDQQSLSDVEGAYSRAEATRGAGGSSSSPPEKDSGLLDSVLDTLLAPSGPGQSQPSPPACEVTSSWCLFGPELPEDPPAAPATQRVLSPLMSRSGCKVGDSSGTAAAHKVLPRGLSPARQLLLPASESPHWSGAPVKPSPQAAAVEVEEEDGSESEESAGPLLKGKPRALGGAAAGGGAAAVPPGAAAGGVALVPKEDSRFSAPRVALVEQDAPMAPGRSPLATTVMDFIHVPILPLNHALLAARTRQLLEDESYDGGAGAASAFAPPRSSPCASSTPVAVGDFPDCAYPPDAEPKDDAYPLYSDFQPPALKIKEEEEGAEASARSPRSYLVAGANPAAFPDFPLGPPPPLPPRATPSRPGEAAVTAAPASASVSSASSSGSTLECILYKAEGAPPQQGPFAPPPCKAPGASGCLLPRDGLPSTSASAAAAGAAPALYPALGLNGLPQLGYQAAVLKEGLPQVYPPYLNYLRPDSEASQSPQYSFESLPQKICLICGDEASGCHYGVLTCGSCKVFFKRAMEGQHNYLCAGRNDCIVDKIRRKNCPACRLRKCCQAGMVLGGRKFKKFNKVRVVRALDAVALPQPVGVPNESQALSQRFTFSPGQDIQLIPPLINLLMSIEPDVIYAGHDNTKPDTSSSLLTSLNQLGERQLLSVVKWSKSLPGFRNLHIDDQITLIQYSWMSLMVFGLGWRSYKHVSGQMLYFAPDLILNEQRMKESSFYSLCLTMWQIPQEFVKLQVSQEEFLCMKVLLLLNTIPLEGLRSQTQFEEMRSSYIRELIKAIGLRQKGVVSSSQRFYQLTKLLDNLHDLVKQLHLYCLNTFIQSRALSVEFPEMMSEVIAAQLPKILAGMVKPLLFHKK
How it was run: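 Fluorescence polarization competition binding: the test compound competes with a fluorescently labelled ligand for binding to the full-length receptor or its ligand-binding domain. IC50 is fitted from the polarization signal with a four-parameter logistic equation. Ki is derived by Cheng–Prusoff, Ki = IC50/(1 + ligand concentration/Kd). Values are means of duplicate experiments.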

Androgen receptor = biological target: T2, Androgen receptor (Homo sapiens, UniProt P10275); experiment: Displacement of fluorescently labeled ligand from androgen receptor by fluorescence polarization assay
T2 sequence (P10275 whole entry): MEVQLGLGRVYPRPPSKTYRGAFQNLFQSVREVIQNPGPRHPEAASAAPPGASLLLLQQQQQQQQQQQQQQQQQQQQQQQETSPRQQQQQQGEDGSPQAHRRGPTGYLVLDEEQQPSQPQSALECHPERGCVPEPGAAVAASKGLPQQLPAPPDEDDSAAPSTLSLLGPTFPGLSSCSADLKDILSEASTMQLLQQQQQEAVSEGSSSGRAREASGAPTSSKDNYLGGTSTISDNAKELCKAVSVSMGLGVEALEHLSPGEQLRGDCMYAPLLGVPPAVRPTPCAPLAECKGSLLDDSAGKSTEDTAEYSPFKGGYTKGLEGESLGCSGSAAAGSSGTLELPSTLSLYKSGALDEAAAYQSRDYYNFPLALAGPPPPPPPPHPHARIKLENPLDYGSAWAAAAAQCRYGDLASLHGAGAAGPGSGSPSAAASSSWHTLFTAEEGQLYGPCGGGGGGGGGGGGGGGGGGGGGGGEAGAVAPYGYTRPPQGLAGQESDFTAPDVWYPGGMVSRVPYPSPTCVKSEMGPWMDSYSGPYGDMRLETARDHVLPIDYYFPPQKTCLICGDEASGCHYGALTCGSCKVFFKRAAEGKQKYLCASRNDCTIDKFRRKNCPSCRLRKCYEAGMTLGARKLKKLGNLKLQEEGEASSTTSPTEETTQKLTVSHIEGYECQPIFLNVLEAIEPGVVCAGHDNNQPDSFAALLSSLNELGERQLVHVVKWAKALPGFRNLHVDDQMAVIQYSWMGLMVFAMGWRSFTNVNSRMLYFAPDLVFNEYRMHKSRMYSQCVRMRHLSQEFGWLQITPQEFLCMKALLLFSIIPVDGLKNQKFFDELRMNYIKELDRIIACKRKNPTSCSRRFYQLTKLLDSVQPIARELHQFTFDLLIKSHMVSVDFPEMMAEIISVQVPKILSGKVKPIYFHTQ

Glucocorticoid receptor [1] = biological target: T3, Glucocorticoid receptor (Homo sapiens, UniProt P04150); experiment: Agonist activity at GR ligand binding domain expressed in human NP1 cells assessed as glucocorticoid response element transactivation by GAL4 luciferase reporter gene assay; assay type: cell-based
T3 sequence (P04150 whole entry): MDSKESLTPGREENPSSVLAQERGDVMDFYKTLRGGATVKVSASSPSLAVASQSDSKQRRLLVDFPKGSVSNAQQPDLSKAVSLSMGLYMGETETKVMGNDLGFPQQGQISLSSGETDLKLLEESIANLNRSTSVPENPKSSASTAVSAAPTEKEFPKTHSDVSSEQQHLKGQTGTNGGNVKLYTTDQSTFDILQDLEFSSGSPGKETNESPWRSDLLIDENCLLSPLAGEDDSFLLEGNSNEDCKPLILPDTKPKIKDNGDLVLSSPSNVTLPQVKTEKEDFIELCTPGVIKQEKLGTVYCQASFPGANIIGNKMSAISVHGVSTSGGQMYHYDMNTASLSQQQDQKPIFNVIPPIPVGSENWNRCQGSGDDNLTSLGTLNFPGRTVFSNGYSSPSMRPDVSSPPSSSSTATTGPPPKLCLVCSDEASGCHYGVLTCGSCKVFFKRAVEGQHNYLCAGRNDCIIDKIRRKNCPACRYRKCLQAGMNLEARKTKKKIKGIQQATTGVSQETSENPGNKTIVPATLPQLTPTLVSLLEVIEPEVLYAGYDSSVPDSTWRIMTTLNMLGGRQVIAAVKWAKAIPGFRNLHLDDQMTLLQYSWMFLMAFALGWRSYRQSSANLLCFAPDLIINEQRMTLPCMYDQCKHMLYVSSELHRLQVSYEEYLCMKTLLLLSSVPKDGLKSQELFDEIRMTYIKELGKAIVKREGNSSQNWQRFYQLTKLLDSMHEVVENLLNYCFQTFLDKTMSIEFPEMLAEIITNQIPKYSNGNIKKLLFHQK

Glucocorticoid receptor [2] = biological target: T3, Glucocorticoid receptor; experiment: Transrepression activity at GR in IL-1-beta-stimulated human A549 cells assessed as inhibition of NF-kappaB-dependent E-selectin transcription by luciferase reporter gene assay; assay type: cell-based

SMILES | Ki (Progesterone receptor) [nM] | Ki (Androgen receptor) [nM] | EC50 (Glucocorticoid receptor [1]) [nM] | EC50 (Glucocorticoid receptor [2]) [nM]
C[C@@]1(C(=O)Nc2nccs2)CC2c3ccccc3C1c1ccccc12 | 147 | 7400 | – | –
C[C@@]1(C(=O)Nc2nccs2)CC2(C#N)c3ccccc3C1c1ccccc12 | 34 | > 10000 | > 10000 | 19.4
